Laboratory results from ChEMBL document CHEMBL1221298, “InCl3 mediated one-pot multicomponent synthesis, anti-microbial, antioxidant and anticancer evaluation of 3-pyranyl indole derivatives” (Bioorg Med Chem Lett, 2010).
Values after ≈ are worked out from the molar mass of the structure shown. Active and inactive are the calls of the source. The rule behind the calls is not given here.

Columns and labels:
Format in all cases: functional
[1] = tested on: Staphylococcus aureus; assay: microbe, parasite or virus in culture; details: ATCC 9144, 24 h, read-out: IZ
[2] = tested on: Bacillus cereus; assay: Antimicrobial activity against Bacillus cereus ATCC 11778 at 100 ug/ml after 24 hrs by paper disk diffusion method; details: ATCC 11778, 24 h, read-out: IZ
[3] = tested on: Escherichia coli; assay: microbe, parasite or virus in culture; details: ATCC 25922, 24 h, read-out: IZ
[4] = tested on: Klebsiella pneumoniae; assay: microbe, parasite or virus in culture; details: ATCC 11298, 24 h, read-out: IZ
[5] = tested on: Staphylococcus aureus; assay: microbe, parasite or virus in culture; details: ATCC 9144, 24 h
[6] = tested on: Bacillus cereus; assay: microbe, parasite or virus in culture; details: ATCC 11778, 24 h
[7] = tested on: Escherichia coli; assay: microbe, parasite or virus in culture; details: ATCC 25922, 24 h
[8] = tested on: Klebsiella pneumoniae; assay: microbe, parasite or virus in culture; details: ATCC 11298, 24 h
[9] = tested on: Radical scavenging activity; assay: Antioxidant activity assessed as DPPH radical scavenging activity at 50 ug/ml
Outline: (§1)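 Each test sample was mixed with 1 ml DPPH in methanol, incubated at 37 °C for 30 min, and read spectrophotometrically at 517 nm with a blank reading. Scavenging % was expressed as the absorbance decrease at 517 nm relative to DPPH solution without test sample.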

[10] = tested on: Radical scavenging activity; assay: Antioxidant activity assessed as DPPH radical scavenging activity at 100 ug/ml
Outline: as §1

[11] = tested on: Radical scavenging activity; assay: Antioxidant activity assessed as DPPH radical scavenging activity at 200 ug/ml
Outline: as §1

[12] = tested on: Radical scavenging activity; assay: Antioxidant activity assessed as DPPH radical scavenging activity at 400 ug/ml
Outline: as §1

[13] = tested on: Radical scavenging activity; assay: Antioxidant activity assessed as DPPH radical scavenging activity
Outline: as §1

[14] = Antioxidant activity assessed as ABTS radical scavenging activity at 50 ug/ml
Outline: (§2)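 Test samples at 50, 100, 200 and 400 ug/ml were each mixed with 1 ml of freshly prepared ABTS radical cation solution, adjusted to absorbance 0.7–0.9 at 734 nm. Mixtures reacted 2 h in the dark, then absorbance was read at 734 nm against a blank. Scavenging % was taken as the absorbance decrease relative to ABTS solution without test sample.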

[15] = Antioxidant activity assessed as ABTS radical scavenging activity at 100 ug/ml
Outline: as §2

[16] = Antioxidant activity assessed as ABTS radical scavenging activity at 200 ug/ml
Outline: as §2

[17] = Antioxidant activity assessed as ABTS radical scavenging activity at 400 ug/ml
Outline: as §2

[18] = Antioxidant activity assessed as ABTS radical scavenging activity
Outline: as §2

[19] = tested on: MCF7; assay: Cytotoxicity against human MCF7 cells after 24 hrs by MTT assay; details: MCF7, 24 h
Outline: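 Exponentially growing cells plated at 10⁴ cells/well and allowed to attach, then exposed to test compounds or doxorubicin (dissolved in 0.1% DMSO, diluted in medium; range 1–100) for 24 h; controls received medium with 0.1% DMSO. MTT (1 mg/ml) added for 4 h at 37 °C, formazan dissolved in DMSO, absorbance read at 540 nm; % cytotoxicity calculated from blank-corrected absorbances versus control.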

## N#CC1=C(N)OC(c2c[nH]c3ccccc23)=C(C#N)C1c1ccc(Br)cc1 (stereo not given)
[1]
  zone of inhibition at 100 µg/mL: 20 mm
[2]
  zone of inhibition at 100 µg/mL: 14 mm
[3]
  zone of inhibition at 100 µg/mL: 15 mm
[4]
  zone of inhibition at 100 µg/mL: 16 mm
[5]
  MIC: 21.3 µg/mL (≈ 51 µM)
[6]
  MIC: 28 µg/mL (≈ 67.1 µM)
[7]
  MIC: 25.4 µg/mL (≈ 60.9 µM)
[8]
  MIC: 26.3 µg/mL (≈ 63 µM)
[9]; at 50 µg/mL
  Activity: 46.7%
[10]; at 100 µg/mL
  Activity: 49.7%
[11]; at 200 µg/mL
  Activity: 54.3%
[12]; at 400 µg/mL
  Activity: 57.8%
[13]
  IC50: 117.8 µg/mL (≈ 282 µM)
[14]; at 50 µg/mL
  Activity: 14.2%
[15]; at 100 µg/mL
  Activity: 14.6%
[16]; at 200 µg/mL
  Activity: 10.6%
[17]; at 400 µg/mL
  Activity: 22.7%
[18]
  IC50: 947.09 µg/mL (≈ 2270 µM)
[19]
  GI50: 21.8 µM
  LC50 (concentration killing 50% of cells): > 100 µM
  TGI: 48.1 µM

## N#CC1=C(N)OC(c2c[nH]c3ccccc23)=C(C#N)C1c1cccc2ccccc12 (stereo not given)
[1]
  zone of inhibition at 100 µg/mL: 15 mm
[2]
  zone of inhibition at 100 µg/mL: 16 mm
[3]
  zone of inhibition at 100 µg/mL: 16 mm
[4]
  zone of inhibition at 100 µg/mL: 15 mm
[5]
  MIC: 28.6 µg/mL (≈ 73.6 µM)
[6]
  MIC: 26.2 µg/mL (≈ 67.5 µM)
[7]
  MIC: 28 µg/mL (≈ 72.1 µM)
[8]
  MIC: 33.2 µg/mL (≈ 85.5 µM)
[9]; at 50 µg/mL
  Activity: 18.8%
[10]; at 100 µg/mL
  Activity: 21.8%
[11]; at 200 µg/mL
  Activity: 22.8%
[12]; at 400 µg/mL
  Activity: 26.4%
[13]
  IC50: 1599.62 µg/mL (≈ 4120 µM)
[14]; at 50 µg/mL
  Activity: 4.7%
[15]; at 100 µg/mL
  Activity: 6.8%
[16]; at 200 µg/mL
  Activity: 7.7%
[17]; at 400 µg/mL
  Activity: 10.4%
[18]
  IC50: > 1000 µg/mL
[19]
  GI50: 18.2 µM
  LC50 (concentration killing 50% of cells): 80.2 µM
  TGI: 33.9 µM

## N#CC1=C(N)OC(c2c[nH]c3ccccc23)=C(C#N)C1c1ccc2ccccc2c1 (stereo not given)
[1]
  zone of inhibition at 100 µg/mL: 14 mm
[2]
  zone of inhibition at 100 µg/mL: 15 mm
[3]
  zone of inhibition at 100 µg/mL: 16 mm
[4]
  zone of inhibition at 100 µg/mL: 15 mm
[5]
  MIC: 32.4 µg/mL (≈ 83.4 µM)
[6]
  MIC: 23.3 µg/mL (≈ 60 µM)
[7]
  MIC: 29.4 µg/mL (≈ 75.7 µM)
[8]
  MIC: 30.5 µg/mL (≈ 78.5 µM)
[9]
  Activity: inactive
[10]
  Activity: inactive
[11]
  Activity: inactive
[12]
  Activity: inactive
[13]
  Activity: inactive
[14]
  Activity: inactive
[15]
  Activity: inactive
[16]
  Activity: inactive
[17]
  Activity: inactive
[18]
  Activity: inactive
[19]
  GI50: 15.5 µM
  LC50 (concentration killing 50% of cells): 91.5 µM
  TGI: 46.6 µM

## COc1ccc(C2C(C#N)=C(N)OC(c3c[nH]c4ccccc34)=C2C#N)cc1OC (stereo not given)
[1]
  zone of inhibition at 100 µg/mL: 15 mm
[2]
  zone of inhibition at 100 µg/mL: 16 mm
[3]
  zone of inhibition at 100 µg/mL: 17 mm
[4]
  zone of inhibition at 100 µg/mL: 17 mm
[5]
  MIC: 31.8 µg/mL (≈ 79.8 µM)
[6]
  MIC: 25.4 µg/mL (≈ 63.8 µM)
[7]
  MIC: 26.7 µg/mL (≈ 67 µM)
[8]
  MIC: 21.2 µg/mL (≈ 53.2 µM)
[9]; at 50 µg/mL
  Activity: 55.8%
[10]; at 100 µg/mL
  Activity: 57.9%
[11]; at 200 µg/mL
  Activity: 59.1%
[12]; at 400 µg/mL
  Activity: 62.9%
[13]
  IC50: < 50 µg/mL
[14]; at 50 µg/mL
  Activity: 14.5%
[15]; at 100 µg/mL
  Activity: 19.1%
[16]; at 200 µg/mL
  Activity: 26.1%
[17]; at 400 µg/mL
  Activity: 28.1%
[18]
  IC50: 867.28 µg/mL (≈ 2180 µM)
[19]
  GI50: 20.6 µM
  LC50 (concentration killing 50% of cells): 72.1 µM
  TGI: 37.4 µM

## N#CC1=C(N)OC(c2c[nH]c3ccccc23)=C(C#N)C1c1ccccc1F (stereo not given)
[1]
  zone of inhibition at 100 µg/mL: 19 mm
[2]
  zone of inhibition at 100 µg/mL: 14 mm
[3]
  zone of inhibition at 100 µg/mL: 15 mm
[4]
  zone of inhibition at 100 µg/mL: 15 mm
[5]
  MIC: 23.4 µg/mL (≈ 65.7 µM)
[6]
  MIC: 22.6 µg/mL (≈ 63.4 µM)
[7]
  MIC: 27.4 µg/mL (≈ 76.9 µM)
[8]
  MIC: 30.2 µg/mL (≈ 84.7 µM)
[9]
  Activity: inactive
[10]
  Activity: inactive
[11]
  Activity: inactive
[12]
  Activity: inactive
[13]
  Activity: inactive
[14]
  Activity: inactive
[15]
  Activity: inactive
[16]
  Activity: inactive
[17]
  Activity: inactive
[18]
  Activity: inactive
[19]
  GI50: 22.8 µM
  LC50 (concentration killing 50% of cells): > 100 µM
  TGI: 48.2 µM
